This note sets out measurements from ChEMBL document CHEMBL2407020, “Design, synthesis, and evaluation of novel VEGFR2 kinase inhibitors: discovery of [1,2,4]triazolo[1,5-a]pyridine derivatives with slow dissociation kinetics” (Bioorg Med Chem, 2013).

Series [1] in a line: Metabolic stability in mouse liver microsomes. Type of series: ADME, Microsome. The note with it: read-out: Stability. The method in brief:
(§1)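 Metabolic stability measured in hepatic microsomes, expressed in µL/min/mg.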
For orientation: Liver microsomes are vesicles of endoplasmic reticulum, rich in cytochrome P450 enzymes.

Series [2] in a line: Metabolic stability in human liver microsomes. Format: ADME, Microsome. As to conditions: read-out: Stability. The method in brief:
as §1

A short description of series [3]: Kinetic solubility of the compound in 2nd fluid of Disintegration Test of the Japanese Pharmacopoeia at pH 6.8. Format: physicochemical. The note with it: read-out: Kinetic_solubility. The method, boiled down:
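Kinetic solubility measured in JP2 (2nd fluid of Disintegration Test, Japanese Pharmacopoeia), pH 6.8.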

In brackets after ≈: the same amount, converted by molar mass.

`Cc1cc(C(=O)Nc2cccc(Oc3ccc4nc(NC(=O)C5CC5)cn4n3)c2)n(C)n1`: the results for the microsomal CLint in series [1] and in series [2] were 43 µL/min/mg and 6 µL/min/mg, respectively. The solubility kinetic in series [3] worked out at 1.7 µg/mL (≈ 3.94 µM).
As to `Cc1cc(C(=O)Nc2cccc(Oc3ccc4nc(NC(=O)C5CC5)nn4c3)c2)n(C)n1`, the solubility kinetic in series [3] came out at 1.2 µg/mL (≈ 2.78 µM).
Same read-out and setting: the result for `Cc1cc(C(=O)Nc2cc(Oc3ccc4nc(NC(=O)C5CC5)nn4c3)ccc2C)n(C)n1` reads 53 µg/mL (≈ 119 µM); that for `Cc1cc(NC(=O)c2cc(C)nn2C)cc(Oc2ccc3nc(NC(=O)C4CC4)nn3c2)c1`, 3.2 µg/mL (≈ 7.18 µM).
Turning to `Cc1cc(C(=O)Nc2cc(Oc3ccc4nc(NC(=O)C5CC5)nn4c3)ccc2F)n(C)n1`, the microsomal CLint in series [1] was 45 µL/min/mg; in series [2], 10 µL/min/mg. In addition, the solubility kinetic in series [3] stood at 65 µg/mL (≈ 145 µM).
For the compound `Cc1cc(C(=O)Nc2cccc(Oc3ccc4nc(NC(=O)C5CC5)cn4c3)c2)n(C)n1`, the solubility kinetic in series [3] worked out at 0.73 µg/mL (≈ 1.7 µM).
On the same count and under the same terms, next, `Cc1cc(C(=O)Nc2cc(Oc3ccc4nc(NC(=O)C5CC5)cn4c3)ccc2C)n(C)n1`: 2.9 µg/mL (≈ 6.52 µM).
As to `Cc1cc(C(=O)Nc2cccc(Oc3ccc4nc(NC(=O)C5CC5)sc4n3)c2)n(C)n1`, in series [3], the solubility kinetic was under 0.04 µg/mL.
Same read-out and setting: the result for `Cc1cc(C(=O)Nc2cc(Oc3ccc4nc(NC(=O)C5CC5)sc4n3)ccc2C)n(C)n1` reads 4.8 µg/mL (≈ 10.4 µM); that for `Cc1cc(C(=O)Nc2ccc(C)c(Oc3ccc4nc(NC(=O)C5CC5)nn4c3)c2)n(C)n1`, 3.7 µg/mL (≈ 8.31 µM).
Same read-out and setting: the result for `Cc1nc(C(=O)Nc2cc(Oc3ccc4nc(NC(=O)C5CC5)nn4c3)ccc2C)c(C)s1` reads 0.16 µg/mL (≈ 0.346 µM); that for `Cc1ccc(Oc2ccc3nc(NC(=O)C4CC4)nn3c2)cc1NC(=O)c1scc(C)c1Cl`, 1.2 µg/mL (≈ 2.49 µM).
With `Cc1ccc(Oc2ccc3nc(NC(=O)C4CC4)nn3c2)cc1NC(=O)c1cn(C)nc1C`, the microsomal CLint in series [1] turned out to be 78 µL/min/mg; in series [2], 6 µL/min/mg. For the same compound, in series [3], the solubility kinetic was over 93 µg/mL.
With `Cc1ccc(Oc2ccc3nc(NC(=O)C4CC4)nn3c2)cc1NC(=O)c1ccnn1C`, the solubility kinetic in series [3] was over 80 µg/mL.
Regarding `Cc1ccc(Oc2ccc3nc(NC(=O)C4CC4)nn3c2)cc1NC(=O)CC(C)C`, in series [3], the solubility kinetic is 12 µg/mL (≈ 29.4 µM).
`Cc1ccc(Oc2ccc3nc(NC(=O)C4CC4)nn3c2)cc1NC(=O)C1CCC1`: the solubility kinetic in series [3] is over 78 µg/mL.
In the case of `Cc1cc(C(=O)Nc2cccc(Oc3ccc4nc(NC(=O)C5CC5)sc4c3)c2)n(C)n1`, the solubility kinetic in series [3] was found to be 0.22 µg/mL (≈ 0.492 µM).
